The data set can be described thus: Toxicity liver stage against HepG2, at 10uM. The class given is cell-based. Also noted: test concentration 10 uM, cell line HepG2-A16-CD81EGFP. The following applies: human, HepG2-A16-CD81EGFP cells; read-out: INHIBITION
In short, it runs like this: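 Uninfected HepG2-A16-CD81EGFP cells, 3 × 10^3 per well, 1536-well, plated on prespotted compound at 10 μM final, parasite-free screening media added to match infected plates; puromycin 10 μM positive, DMSO 0.5% negative; run in parallel with 48 h PbLuc assay at 37 °C, 5% CO2; viability by CellTiter-Glo luminescence, normalized to controls.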
As for `Cc1cccc(N2CC[C@H]3[C@H]2CCN3C(=O)c2cnn(C)c2)n1`, the cytotoxicity at 10 µM turned out to be 1.24%.

For `CN(Cc1cccnc1)[C@@H]1CN(C(=O)c2ccco2)[C@@H]2CCCO[C@H]12`, the cytotoxicity at 10 µM is -108%.

On to `CCOCCn1nc(C)cc1C(=O)N1CCCC[C@H](N(C)C)C1`, for which the cytotoxicity at 10 µM is -3.68%.

For the compound `O=c1c2sccc2nc2n1CCN(Cc1ccsc1)CC2`, the cytotoxicity at 10 µM was -25.4%.

Take `CCn1ncc2c1NC(=O)C(C#N)C21CCCC1` (stereo unspecified): the cytotoxicity at 10 µM is -0.242%.

Take `O=C(Cc1cccs1)NC1CCN(c2cccc(F)c2)CC1`: the cytotoxicity at 10 µM was -24.2%.

In the case of `Cc1cc(F)cc2c(N3CCC(S(N)(=O)=O)CC3)c(C#N)cnc12`, the cytotoxicity at 10 µM is 0.79%.

In the case of `CC(=O)N1CCCC1c1cccc(Cc2ccccc2F)n1` (stereo unspecified), the cytotoxicity at 10 µM was -1.44%.

Consider `Cc1noc([C@@H]2C[C@H]3OCC[C@H]3N(Cc3ccoc3)C2)n1`, for which the cytotoxicity at 10 µM is -71.4%.

For `Cn1cc(C(=O)N2CCCC(CN3CCCC3=O)C2)cn1` (stereo unspecified), the cytotoxicity at 10 µM is -12.6%.

For `Cc1cnn(CCNCc2csc(-c3cccs3)n2)c1`, the cytotoxicity at 10 µM was -9.91%.

Consider `O=C(N[C@@H]1CNCCC[C@H]1O)c1ccc(OCCN2CCCC2)cc1`, for which the cytotoxicity at 10 µM was -0.155%.

Regarding `Cc1ccc(CN2CC[C@H]3[C@H]2CC(=O)N3c2ccsc2)o1`, the cytotoxicity at 10 µM was determined as 1.12%.

Take `CN1CCNC(=O)C12CCN(C(=O)c1ccc3[nH]c(=O)[nH]c3c1)CC2`: the cytotoxicity at 10 µM was 0.5%.

As to `Cc1cc(C(=O)NCCN2CCCc3ccccc32)[nH]n1`, the cytotoxicity at 10 µM is 0.868%.

For `Cc1c(F)cccc1S(=O)(=O)N(C)CC(C)O` (stereo unspecified), the cytotoxicity at 10 µM turned out to be 4.98%.

`CCc1nnsc1C(=O)NC(CC(C)C)C(=O)OC` (stereo unspecified): the cytotoxicity at 10 µM is 11.4%.

On to `Cc1n[nH]c(C2CN(C(=O)CCOCC(F)(F)F)CCO2)n1` (stereo unspecified), for which the cytotoxicity at 10 µM is -12.9%.

Turning to `CCc1nc(CN2CCCN(c3ncnc4sccc34)CC2)no1`, the cytotoxicity at 10 µM was 59.9%.

With `CCC(C)N(Cc1ccncc1)Cc1cccc(Cn2cccn2)c1` (stereo unspecified), the cytotoxicity at 10 µM is -45.1%.

Turning to `CN(Cc1cnc(N)nc1)C(=O)C1CCN(C(=O)C2CCCC2)CC1`, the cytotoxicity at 10 µM is -1.42%.

Take `Cc1ccc(S(=O)(=O)NCCNC(=O)c2cncnc2C)cc1`: the cytotoxicity at 10 µM was -1.51%.

Consider `Cc1noc(C)c1CN1CCCC2(CCN(C(=O)CC3CC3)C2)C1` (stereo unspecified), for which the cytotoxicity at 10 µM is 7.71%.

For the compound `CC(=O)Nc1ccc(C(=O)Nc2cnc3n2CCCC3)c(C)c1`, the cytotoxicity at 10 µM is -1.14%.

As to `CN(C)C(=O)CC1CC2(CCN(Cc3cccs3)CC2)c2ccccc21` (stereo unspecified), the cytotoxicity at 10 µM is -3.87%.

With `COc1ccc2ncn(Cc3ncc[nH]3)c(=O)c2c1`, the cytotoxicity at 10 µM was -11%.

As for `O=C1CO[C@@H]2CN(C(=O)CCc3ccccc3)C[C@H]2N1`, the cytotoxicity at 10 µM worked out at 6.06%.

For the compound `CNC(=O)[C@H]1C[C@@H]2CN(C(=O)c3ccncc3F)C[C@@H]2N1C`, the cytotoxicity at 10 µM is -111%.

`COc1cccc(Cn2cc(C3=CCN(CCO)CC3)cn2)c1`: the cytotoxicity at 10 µM is -10.2%.

Take `COc1cccc2c1ccn2CCC(=O)Nc1c2c(nn1C)CSC2`: the cytotoxicity at 10 µM was determined as 5.11%.

Consider `COc1c(CNCCNC(=O)c2ccc(C)c(F)c2)c(C)nn1C`, for which the cytotoxicity at 10 µM is -3.33%.

As to `COc1cc(C(=O)NS(=O)(=O)c2cncc(Br)c2)cc(OC)c1C`, the cytotoxicity at 10 µM amounted to 4.77%.

For `Cn1ccnc1C(=O)N1CCC2(CCN2CC2CC2)C1` (stereo unspecified), the cytotoxicity at 10 µM was determined as 11.8%.

As to `COc1ccc(CC(=O)N2CCCC(n3cc(C)cn3)C2)c(OC)c1` (stereo unspecified), the cytotoxicity at 10 µM is -8.66%.

With `COCCC(C)NCc1ccccc1-n1ccnc1` (stereo unspecified), the cytotoxicity at 10 µM stood at 1.91%.

`CC(C)N1CC(NC(=O)c2ccc(Cl)s2)CC1=O` (stereo unspecified): the cytotoxicity at 10 µM is -8.51%.

On to `CCn1ncc(CN2CCc3nc(-c4cccnc4)nc(O)c3C2)c1C`, for which the cytotoxicity at 10 µM is -23.7%.

Regarding `CCC1(CO)CCN(C(=O)c2cc(COc3ccccc3F)[nH]n2)CC1`, the cytotoxicity at 10 µM was found to be 4.45%.

As for `Cc1ccc(C)c(SCC(=O)Nc2cccc(C(=O)N(C)C)n2)c1`, the cytotoxicity at 10 µM was -9.9%.

Turning to `Cc1ncc2c(c1CNC(=O)C1(C)CCCCO1)CCNC2` (stereo unspecified), the cytotoxicity at 10 µM is -27.9%.

Turning to `CCOC(=O)C1CN(S(=O)(=O)C2CC2)Cc2ncn(CC)c21` (stereo unspecified), the cytotoxicity at 10 µM was 6.71%.

For the compound `Cc1c(-c2nc(-c3cccc(CN4CCOCC4)c3)no2)cnn1C`, the cytotoxicity at 10 µM is -0.988%.

As to `O=C(c1ccc(-n2ccnc2)nn1)N1CCCC1CCc1ccccc1` (stereo unspecified), the cytotoxicity at 10 µM worked out at 8.57%.

As to `Fc1ccccc1CN1C[C@H](OCC2CCOCC2)[C@H]2OCCC[C@H]21`, the cytotoxicity at 10 µM is -2.4%.

Take `CN(C)C(=O)N1C[C@H]2CC[C@@H](C1)N(C(=O)CCCn1cncn1)C2`: the cytotoxicity at 10 µM is -12.2%.

With `CCC1CN(CCCNS(C)(=O)=O)c2ccccc2O1` (stereo unspecified), the cytotoxicity at 10 µM is -7.03%.

As to `CC(C)(C)OC(=O)N1CCC(NCc2cnn(C(C)(C)C)c2)CC1`, the cytotoxicity at 10 µM is 4.85%.

Regarding `NC(=O)C1CN(Cc2c[nH]cn2)CCN(C2CCOCC2)C1` (stereo unspecified), the cytotoxicity at 10 µM is 3.83%.

As to `COCc1cccc(C(=O)N2CCCN(C(=O)OCC(C)C)CC2)c1`, the cytotoxicity at 10 µM is -10%.

For `Cn1ccc(CN2CCC(NC(=O)NC3CCCCC3)CC2)cc1=O`, the cytotoxicity at 10 µM is -6.26%.

In the case of `CCOc1ccc(NC(=O)Nc2cc(N3CCCCC3)ncn2)cc1`, the cytotoxicity at 10 µM was determined as 2.21%.

Consider `CC1CCN(S(=O)(=O)NCCCn2cncn2)CC1`, for which the cytotoxicity at 10 µM is -4.91%.

For the compound `COCCC(=O)Nc1ccnn1-c1ccccc1`, the cytotoxicity at 10 µM was -2.55%.

On to `CN(Cc1nccs1)c1nccc(N2CCN[C@H]3CS(=O)(=O)C[C@H]32)n1`, for which the cytotoxicity at 10 µM was -5%.

Turning to `Cc1cc(CN2CCC(C3CCN(CC(C)C)CC3)C2)[nH]n1` (stereo unspecified), the cytotoxicity at 10 µM was -8.71%.

As for `CSCC(=O)Nc1ncn(Cc2cccc(Br)c2)n1`, the cytotoxicity at 10 µM was -12%.

On to `OC1(CNCCN2CCCc3ccccc32)CCNC1` (stereo unspecified), for which the cytotoxicity at 10 µM came to 7.03%.

On to `CC(C)(C)c1ccn(C2(C(=O)O)CCN(c3ccncc3F)CC2)n1`, for which the cytotoxicity at 10 µM was -0.423%.

Consider `CN(Cc1ccco1)C(=O)CN1CCCCC1Cn1cccn1` (stereo unspecified), for which the cytotoxicity at 10 µM was found to be 2.91%.

On to `Cc1cccc(N(CC(=O)c2ccccc2)C2=NCCCCC2)c1`, for which the cytotoxicity at 10 µM is 14.5%.

For `N#CCCCOc1cccnc1NC(=O)CCC1CCCC1`, the cytotoxicity at 10 µM is -2.08%.

Turning to `Cn1cnc(-c2ccc(F)cc2)c1NC(=O)CCNC(=O)C(C)(C)C`, the cytotoxicity at 10 µM stood at 3.84%.

`Cc1cccc(-n2cc(C(=O)N3CCCC(n4ccnc4)C3)nn2)c1` (stereo unspecified): the cytotoxicity at 10 µM stood at 5.39%.

For `COc1cccc(S(=O)(=O)Cc2noc(CC(C)C)n2)c1`, the cytotoxicity at 10 µM was 12%.

`NC(=O)c1cccc(OCC(=O)N2CCCC(n3cccn3)C2)c1` (stereo unspecified): the cytotoxicity at 10 µM was -13.5%.

`CSc1nc(C)cc(N2CCC(c3ncc[nH]3)CC2)n1`: the cytotoxicity at 10 µM was -10.6%.

For the compound `Cc1noc(C)c1CN1CCOCC12CCN(c1ncccn1)CC2`, the cytotoxicity at 10 µM was -104%.

As to `COc1ccc(CN2C[C@@H]3COC[C@H](N4CCN(C)CC4)[C@@H]3C2)cc1`, the cytotoxicity at 10 µM is -85.6%.

In the case of `CNc1cc(-c2nc(CCN3CCCC3=O)no2)ccn1`, the cytotoxicity at 10 µM amounted to 7.46%.

Regarding `CCOCC1CN(S(C)(=O)=O)Cc2nn(C)cc21` (stereo unspecified), the cytotoxicity at 10 µM was -95.9%.

In the case of `Cc1cc(CN2CCN(C(=O)NC(C)c3ccncc3)CC2)on1` (stereo unspecified), the cytotoxicity at 10 µM was -5.66%.

`CC1CCN(C(=O)[C@@H]2C[C@@H]3CCN(Cc4nccs4)C[C@H]3O2)CC1`: the cytotoxicity at 10 µM was -107%.

As to `Cn1nnc2c1CCN(Cc1ccccc1)C2COCC1CC1` (stereo unspecified), the cytotoxicity at 10 µM is 3.24%.

Turning to `O=C(CO)N1CCCC(c2cc(C(F)(F)F)[nH]n2)C1` (stereo unspecified), the cytotoxicity at 10 µM was -5.12%.

`Cc1cnn(CC(C)NCc2ccc(OCc3cscn3)cc2)c1` (stereo unspecified): the cytotoxicity at 10 µM was -9.35%.

In the case of `O=C(NCc1nc(C2CCCCC2)no1)C1CC(=O)N(C2CCCC2)C1` (stereo unspecified), the cytotoxicity at 10 µM turned out to be 0.761%.

Consider `CSCC(C)(O)CNC(=O)Nc1ccc(C)cc1Br` (stereo unspecified), for which the cytotoxicity at 10 µM is -9.83%.

As to `O=C(c1ccc(OCC2CC2)nc1)N1CCCC(n2cncn2)C1` (stereo unspecified), the cytotoxicity at 10 µM was -3.25%.

In the case of `CS(=O)(=O)CCSc1nnc(Cc2ccccc2F)o1`, the cytotoxicity at 10 µM was 0.313%.

With `Cc1ccc(C(=O)NCCCNS(C)(=O)=O)cc1-n1cccc1`, the cytotoxicity at 10 µM is -10%.

On to `CN(Cc1ccccc1)C(=O)CN1CCCC(Cn2cncn2)C1` (stereo unspecified), for which the cytotoxicity at 10 µM was -11.8%.

For the compound `Cn1cccc1C(=O)N1C[C@@H]2C[C@@H](c3nnc(C4CC4)o3)O[C@@H]2C1`, the cytotoxicity at 10 µM is -112%.

On to `O=C(NCCc1ccsc1)c1ccoc1`, for which the cytotoxicity at 10 µM was -3.3%.

Turning to `CCOC(C)C(=O)N(C)C1CCN(c2ccc(OC)cc2)CC1` (stereo unspecified), the cytotoxicity at 10 µM was -1.57%.

Consider `COc1ccc(OC)c2c(C)cc(N(CCO)CCO)nc12`, for which the cytotoxicity at 10 µM is -114%.

As for `O=C(Cc1ccc2c(c1)OCCO2)N1CCCC(n2ccnc2)C1` (stereo unspecified), the cytotoxicity at 10 µM turned out to be 3.8%.

In the case of `FC(F)(F)Cn1nnnc1SCCN1CCCCC1`, the cytotoxicity at 10 µM is -61.4%.

As for `CCOc1ncccc1C(=O)NCCN(CC)C1CC1`, the cytotoxicity at 10 µM stood at 4.4%.

`FC(F)(F)Cc1noc(CN2CCCC2c2noc(C3CC3)n2)n1` (stereo unspecified): the cytotoxicity at 10 µM was -2.7%.

Consider `Cc1nc2n(n1)CC(NCC(=O)NCC1(c3ccccc3)CC1)CC2` (stereo unspecified), for which the cytotoxicity at 10 µM was -6.52%.

`NC(=O)c1cccc2nc([C@H]3CCN(Cc4ccccc4F)C3)[nH]c12`: the cytotoxicity at 10 µM came out at 20.8%.

Take `Cc1ccc2c(n1)N(Cc1ccncc1)CCN(S(C)(=O)=O)C2`: the cytotoxicity at 10 µM is -77.2%.

For `c1cc2c(cc1CN1C[C@@H]3COC[C@@H](N4CCCC4)[C@@H]3C1)OCO2`, the cytotoxicity at 10 µM was 4.62%.

In the case of `CN(C)c1cccc(C(=O)NCC2(O)CCOCC2)c1`, the cytotoxicity at 10 µM was found to be 10.3%.

As to `COC(=O)C(C)(C)C(C)(C)NC(=O)Nc1nnc(-c2ccccn2)s1`, the cytotoxicity at 10 µM worked out at 9.15%.

Take `COCC1CN(C(=O)c2cccc(C)n2)Cc2ncnn2C1` (stereo unspecified): the cytotoxicity at 10 µM was determined as 3.84%.

Values taken from ChEMBL document CHEMBL4513216, “Probing the Open Global Health Chemical Diversity Library for Multistage-Active Starting Points for Next-Generation Antimalarials” (ACS Infect Dis, 2020).
